Experimental data reported in ChEMBL document CHEMBL2086316, “Synthesis and structure-activity relationships of pyrazolo[1,5-a]pyridine derivatives: potent and orally active antagonists of corticotropin-releasing factor 1 receptor” (J Med Chem, 2012).

What was measured:
Liver microsomes = assay: Intrinsic clearance in human liver microsomes after 15 mins; type: ADME, Microsome
Method in brief: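 Compound at 0.3 μmol/L (0.03% DMSO final) was incubated with pooled human liver microsomes (0.1 mg/mL protein) and an NADPH-generating system at 37 °C for 0 and 15 min. Reactions were quenched with acetonitrile/methanol containing internal standard. Parent depletion was measured by LC/MS/MS. Values are the mean of six measurements.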

[1] = Oral bioavailability in CD1 (ICR) mouse at 10 mg/kg; type: ADME, organism-based; settings: in vivo
Method in brief: (§1)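 Male fasted CD1 (ICR) mice dosed i.v. 3 mg/kg or p.o. 10 mg/kg (10 mL/kg each). Vehicle was DMSO/5% glucose with 1/250 volume 5 mol/L HCl (1:19 i.v., 1:9 p.o.). Vena cava blood was drawn at 0.083 (i.v. only), 0.25, 0.5, 1, 2, 4, 6, 8 and 24 h, n = 4 per time point. Plasma was extracted and assayed by reversed-phase HPLC with fluorescence detection. Values are the mean of four animals.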

[2] = AUC in CD1 (ICR) mouse at 10 mg/kg, po; type: ADME, organism-based; design: dose 10 mg/kg, route oral; settings: plasma; method in brief: as §1
[3] = Tmax in CD1 (ICR) mouse 10 mg/kg, po; type: ADME, organism-based; design: dose 10 mg/kg, route oral; settings: in vivo; method in brief: as §1
[4] = Clearance in CD1 (ICR) mouse at 3 mg/kg, iv; type: ADME, organism-based; design: dose 3 mg/kg, route intravenous; settings: in vivo; method in brief: as §1
[5] = Volume of distribution at steady state in CD1 (ICR) mouse 3 mg/kg, iv; type: ADME, organism-based; design: dose 3 mg/kg, route intravenous; settings: in vivo, read-out: Vdss; method in brief: as §1
[6] = Cmax in CD1 (ICR) mouse at 10 mg/kg, po; type: ADME, organism-based; design: dose 10 mg/kg, route oral; settings: in vivo; method in brief: as §1
[7] = AUC in CD1 (ICR) mouse at 3 mg/kg, iv; type: ADME, organism-based; design: dose 3 mg/kg, route intravenous; settings: plasma; method in brief: as §1
[8] = Terminal half life in CD1 (ICR) mouse at 3 mg/kg, iv; type: ADME, organism-based; design: dose 3 mg/kg, route intravenous; settings: in vivo, read-out: beta t1/2 (converted); method in brief: as §1

CLint (Liver microsomes) [µL/min/mg] | SMILES | other results
450 | CCc1nn2c(-c3c(C)cc(OC)cc3OC)cccc2c1N(CC1CCOCC1)CC1CC1 | –
300 | CCc1nn2c(-c3c(OC)cc(COC)cc3OC)cccc2c1N(CC1CCOCC1)CC1CC1 | –
1120 | CCc1nn2c(-c3c(C)cc(C)cc3OC)cccc2c1N(CC1CC1)CC1CC1 | –
1100 | COCc1cc(OC)c(-c2cccc3c(N(CC4CCOCC4)CC4CC4)c(C#N)nn23)c(OC)c1 | –
1410 | CCc1nn2c(-c3c(C)cc(C)cc3OC)cccc2c1N(CCCF)CC1CC1 | –
1350 | CCc1nn2c(-c3c(C)cc(C)cc3OC)cccc2c1N(CC1CC1)CC1CCOC1 (centres undefined) | –
520 | CCOCc1cc(OC)c(-c2cccc3c(N(CC4CCOCC4)CC4CC4)c(CC)nn23)c(OC)c1 | –
440 | CCc1nn2c(-c3c(OC)cc(C)cc3OC)cccc2c1N(CC1CCOCC1)CC1CC1 | –
340 | COCc1cc(OC)c(-c2cccc3c(N(CC4CCOCC4)CC4CC4)c(SC)nn23)c(OC)c1 | –
700 | CCCN(CC1CCOCC1)c1c(CC)nn2c(-c3c(OC)cc(COC)cc3OC)cccc12 | –
1230 | CCc1nn2c(-c3c(C)cc(C)cc3OC)cccc2c1N(CC1CC1)CC1CCCO1 (centres undefined) | –
600 | CCc1nn2c(-c3cc(OC)c(OC)cc3OC)cccc2c1N(CC1CCOCC1)CC1CC1 | –
450 | CCc1nn2c(-c3c(C)cc(C)cc3OC)cccc2c1N(CC1CCOCC1)CC1CC1 | –
– | CCc1nn2c(-c3c(OC)cc(COC)cc3OC)cccc2c1N(CC1CCOCC1)CC1CC1.Cc1ccc(S(=O)(=O)O)cc1 | bioavailability [1]: 31%; AUC [2]: 870 ng·h/mL; Tmax [3]: 0.25 h; clearance [4]: 43.3 mL/min/kg; Vd [5]: 3.74 L/kg; Cmax [6]: 320 ng/mL; AUC [7]: 850 ng·h/mL; half-life [8]: 2.2 h
530 | CCc1nn2c(-c3c(COC)cc(OC)cc3OC)cccc2c1N(CC1CCOCC1)CC1CC1 | –
1690 | CCc1nn2c(-c3c(C)cc(C)cc3OC)cccc2c1N(CCOC)CC1CC1 | –
740 | CCc1nn2c(-c3c(OC)cccc3OC)cccc2c1N(CC1CCOCC1)CC1CC1 | –
760 | COCc1cc(OC)c(-c2cccc3c(N(CC4CCOCC4)CC4CC4)c(OC)nn23)c(OC)c1 | –
450 | CCc1nn2c(-c3c(OC)cc(OC)cc3OC)cccc2c1N(CC1CCOCC1)CC1CC1 | –
570 | COc1cc(C)cc(OC)c1-c1cccc2c(N(CC3CCOCC3)CC3CC3)c(OC)nn12 | –
110 | COCc1cc(OC)c(-c2cccc3c(N(CC4CCOCC4)CC4CC4)c(C)nn23)c(OC)c1 | –
890 | CCCN(CC1CCOCC1)c1c(CC)nn2c(-c3c(OC)cc(C)cc3OC)cccc12 | –
